The text below walks through data of ChEMBL document CHEMBL1949631, “Novel 3-phenylpiperidine-4-carboxamides as highly potent and orally long-acting neurokinin-1 receptor antagonists with reduced CYP3A induction” (Bioorg Med Chem, 2012).

The subject of series [1] is Cavia porcellus. Description: Inhibition of GR73632-induced increase in locomotor activity in Hartley guinea pig at 0.3 mg/kg, iv after 5 mins relative to control. In kind it is functional. In outline: (§1)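 Male Hartley guinea pigs, 6–8 per group. Compound or vehicle in DMA-PEG400 (1:1, v/v), 0.5 mL/kg, given intravenously just before intracerebroventricular infusion of the NK1 agonist […]. %inh. is taken from activity counts relative to vehicle-treated and sham-infused groups. Values are averages of 5–10 independent experiments.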

A short description of series [2]: (§2) Metabolic stability in human liver microsomes assessed as parent compound remaining at 1 uM after 15 to 30 mins by HPLC analysis. Type of series: ADME, Microsome. To be noted: liver microsomes, read-out: Stability. In outline: (§3)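 Compound at 1 μM incubated with human liver microsomes for 15 and 30 min under standard conditions. Remaining parent compound quantified by HPLC and expressed as μL/mg/min.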

The target in a further series is Substance-P receptor (Homo sapiens, UniProt P25103). Description: Displacement of [125I]BH-SP from tachykinin NK1 receptor in human IM9 cells after 30 mins by scintillation counting. Type of series: cell-based, IM-9. The method in brief:
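Receptor membranes from human IM-9 lymphoblasts (grown 3 days, homogenised, spun 40,000 g) in 50 mM Tris-HCl pH 7.4 with 0.02% BSA, protease inhibitors and 3 mM MnCl2. Incubated with [125I]BH-SP (final 130 pM) for 30 min at room temperature in 0.2 mL. Nonspecific binding defined with 2×10^-6 M SP. Read by rapid GF/C filtration (PEI-soaked filters), three washes, scintillation counting.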

A further series has as its system Liver microsomes. Described as §2. Type of series: ADME, Microsome. To be noted: microsomes, 1 µM. In outline:
as §3

In series [3] the test system is Cavia porcellus. Nature of the series: Inhibition of GR73632-induced increase in locomotor activity in Hartley guinea pig at 0.1 mg/kg, iv after 5 mins relative to control. Type of series: functional. In outline: as §1
Series [4] is described as follows: AUC (0 to 24 hrs) in dog at 1 mg/kg, po. To be noted: plasma. In kind it is ADME, organism-based, Canis lupus familiaris. Set-up: time < 24 hr, dose 1 mg/kg, route oral. The method in brief: (§4)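 Single oral dose of 1 mg/kg. Blood concentration–time curve used to derive AUC, mean residence time and bioavailability.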
Series [5] in a line: Oral bioavailability in guinea pig at 1 mg/kg. Type of series: ADME, organism-based, Cavia porcellus. The conditions noted are these: in vivo. In outline:
as §4

Series [6] is described as follows: Mean residence time in rat at 1 mg/kg, po. Type of series: ADME, organism-based. Set-up: dose 1 mg/kg, route oral. The conditions noted are these: in vivo. In outline: as §4
The nature of series [7]: Metabolic stability in guinea pig microsomes. Type of series: ADME, Cavia porcellus, Microsome.
Series [8] is described as follows: AUC (0 to 24 hrs) in rat at 1 mg/kg, po. In kind it is ADME, organism-based. Set-up: time < 24 hr, dose 1 mg/kg, route oral. To be noted: plasma. The method in brief: as §4
A short description of series [9]: Metabolic stability in dog microsomes. In kind it is ADME, Canis lupus familiaris, Microsome.
Series [10] concerns Cavia porcellus. Description: Inhibition of GR73632-induced increase in locomotor activity in po dosed Hartley guinea pig after 1 hr. Type of series: functional. The conditions noted are these: read-out: ID50 (the source's name). The method in brief:
(§5)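 Male Hartley guinea pigs, 6–8 per group, dosed orally with compound suspended in 0.5% methylcellulose (2 mL/kg), or vehicle, 0.75 h (1 h line) or 23.75 h (24 h line) before intracerebroventricular […] infusion. %inh. comes from locomotor counts corrected for the sham-infused group against the vehicle control. ID50 and 95% CI come from linear regression of the dose–response.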

Series [11] can be described thus: Oral bioavailability in rat at 1 mg/kg. The conditions noted are these: in vivo. In kind it is ADME, organism-based. The method in brief:
as §4

Series [12] can be described thus: Metabolic stability in rat microsomes. In kind it is ADME, Microsome.
A short description of series [13]: AUC (0 to 24 hrs) in guinea pig at 1 mg/kg, po. Type of series: ADME, organism-based, Cavia porcellus. Also noted: time < 24 hr, dose 1 mg/kg, route oral. To be noted: plasma. In outline: as §4
The subject of series [14] is Cavia porcellus. Description: Inhibition of GR73632-induced increase in locomotor activity in po dosed Hartley guinea pig after 24 hrs. Type of series: functional. To be noted: read-out: ID50 (the source's name). In outline:
as §5

A short description of series [15]: Oral bioavailability in dog at 1 mg/kg. The conditions noted are these: in vivo. In kind it is ADME, organism-based, Canis lupus familiaris. The method in brief:
as §4

Series [16] in a line: Mean residence time in guinea pig at 1 mg/kg, po. Type of series: ADME, organism-based, Cavia porcellus. Also noted: dose 1 mg/kg, route oral. The conditions noted are these: in vivo. The method in brief:
as §4

For series [17], the target named is T1, Nuclear receptor subfamily 1 group I member 2 (Homo sapiens, UniProt O75469).
T1 sequence (O75469 whole entry): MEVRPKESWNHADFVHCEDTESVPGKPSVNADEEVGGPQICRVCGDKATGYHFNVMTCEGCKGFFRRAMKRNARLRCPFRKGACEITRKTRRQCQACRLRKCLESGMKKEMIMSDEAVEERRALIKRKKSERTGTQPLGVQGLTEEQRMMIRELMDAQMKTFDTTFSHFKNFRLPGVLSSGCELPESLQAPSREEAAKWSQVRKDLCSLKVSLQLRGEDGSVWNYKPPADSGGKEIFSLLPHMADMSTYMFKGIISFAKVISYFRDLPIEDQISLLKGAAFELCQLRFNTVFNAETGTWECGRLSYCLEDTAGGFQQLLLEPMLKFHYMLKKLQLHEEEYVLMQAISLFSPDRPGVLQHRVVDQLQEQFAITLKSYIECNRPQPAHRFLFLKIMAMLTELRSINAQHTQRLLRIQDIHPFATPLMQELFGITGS
Description: Induction of human PXR-mediated CYP3A activity at 10 uM.

Series [18] is described as follows: Metabolic stability in monkey microsomes. Type of series: ADME, Macaca mulatta, Microsome. The conditions noted are these: rhesus monkey.
Series [19] is described as follows: Mean residence time in dog at 1 mg/kg, po. In kind it is ADME, organism-based, Canis lupus familiaris. Set-up: dose 1 mg/kg, route oral. To be noted: in vivo. In outline:
as §4

Series [20] can be described thus: Oral bioavailability in monkey at 1 mg/kg. To be noted: rhesus monkey, in vivo. In kind it is ADME, organism-based, Macaca mulatta. The method in brief:
as §4

Series [21] can be described thus: Mean residence time in monkey at 1 mg/kg, po. In kind it is ADME, organism-based, Macaca mulatta. Set-up: dose 1 mg/kg, route oral. To be noted: rhesus monkey, in vivo. In outline: as §4
Series [22] in a line: AUC (0 to 24 hrs) in monkey at 1 mg/kg, po. In kind it is ADME, organism-based, Macaca mulatta. Also noted: time < 24 hr, dose 1 mg/kg, route oral. The conditions noted are these: rhesus monkey, plasma. In outline:
as §4

Sequence of Substance-P receptor (P25103 whole entry): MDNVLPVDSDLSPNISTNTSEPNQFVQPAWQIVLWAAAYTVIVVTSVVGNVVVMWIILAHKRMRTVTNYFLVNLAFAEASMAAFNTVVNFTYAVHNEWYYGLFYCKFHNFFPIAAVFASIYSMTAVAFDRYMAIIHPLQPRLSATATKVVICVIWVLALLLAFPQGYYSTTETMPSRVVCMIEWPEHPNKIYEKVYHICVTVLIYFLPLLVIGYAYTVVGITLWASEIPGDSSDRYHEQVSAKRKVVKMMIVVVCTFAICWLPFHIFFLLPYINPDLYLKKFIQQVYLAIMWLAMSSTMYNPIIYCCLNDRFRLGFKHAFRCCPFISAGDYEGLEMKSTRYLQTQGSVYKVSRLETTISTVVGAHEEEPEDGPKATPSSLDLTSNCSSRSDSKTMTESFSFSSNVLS

As to `CNC(=O)C(=O)N1CC[C@H](C(=O)N(C)Cc2cc(C(F)(F)F)cc(C(F)(F)F)c2)[C@@H](c2ccc(F)cc2C)C1` (racemic), the inhibition in vivo at 0.3 mg/kg in the series on Cavia porcellus [1] turned out to be 51.5%. For the same compound, in series [2], the microsomal CLint at 1 µM amounted to 115 µL/min/mg. Besides, the IC50 at Substance-P receptor was determined as 0.11 nM.

`CC(=O)N1CCC(C(=O)N2CC[C@H](C(=O)N(C)Cc3cc(C(F)(F)F)cc(C(F)(F)F)c3)[C@@H](c3ccccc3C)C2)CC1` (racemic): the inhibition in vivo at 0.3 mg/kg in the series on Cavia porcellus [1] came out at 60.1%. For the same compound, the IC50 at Substance-P receptor was 0.032 nM.

Consider `CC(=O)N1CCC(C(=O)N2CC[C@H](C(=O)N(C)Cc3cc(C(F)(F)F)cc(C(F)(F)F)c3)[C@@H](c3cccc(C)c3)C2)CC1` (racemic), for which the IC50 on Substance-P receptor stood at 0.14 nM.

Compound `CN(Cc1cc(C(F)(F)F)cc(C(F)(F)F)c1)C(=O)[C@@H]1CCNC[C@H]1c1ccccc1` (racemic) returned an IC50 on Substance-P receptor of 2.6 nM.

Regarding `Cc1cc(F)ccc1[C@H]1CN(C(=O)C(N)=O)CC[C@@H]1C(=O)N(C)Cc1cc(C(F)(F)F)cc(C(F)(F)F)c1` (racemic), the inhibition in vivo at 0.3 mg/kg in the series on Cavia porcellus [1] stood at 86.7%. Besides, the Stability with Liver microsomes amounted to 40 µL/mg/min. This compound gave an IC50 on Substance-P receptor of 0.052 nM.

As for `CONC(=O)N1CC[C@H](C(=O)N(C)Cc2cc(C(F)(F)F)cc(C(F)(F)F)c2)[C@@H](c2ccc(F)cc2C)C1` (racemic), the inhibition in vivo at 0.1 mg/kg with Cavia porcellus [3] is -23.9%. The compound further yielded an IC50 at Substance-P receptor of 0.073 nM.

As to `CC(=O)N1CCC(C(=O)N2CC[C@H](C(=O)N(C)Cc3cc(C(F)(F)F)cc(C(F)(F)F)c3)[C@@H](c3ccc(C)cc3)C2)CC1` (racemic), the IC50 at Substance-P receptor is 0.18 nM.

In the case of `Cc1cc(F)ccc1[C@H]1CN(C(=O)C(N)=O)CC[C@@H]1C(=O)N(C)[C@@H](C)c1cc(C(F)(F)F)cc(C(F)(F)F)c1`, the AUC(0-t) at 24 h was determined as 2150 ng·h/mL in series [4], 521 ng·h/mL in [8], 1080 ng·h/mL in [13] and 1040 ng·h/mL in series [22]. The bioavailability was 83% in series [5], 29% in series [11], 40% in series [15] and 38% in series [20]. Also, the MRT in series [6] turned out to be 4.5 h; in series [16], 7.5 h; in [19] it was 6.5 h; in [21], 6.4 h. The Stability in [7] worked out at 3 µL/mg/min; in [9], 0 µL/mg/min; in series [12], 13 µL/mg/min; in [18], 14 µL/mg/min. For the same compound, the microsomal CLint at 1 µM in [2] was found to be 2 µL/min/mg. Moreover, the values for the ED50 with Cavia porcellus [10] and in the series with Cavia porcellus [14] were 0.1 mg/kg and 0.57 mg/kg, respectively. The inhibition in vivo at 0.1 mg/kg in the series on Cavia porcellus [3] stood at 78.9%. This compound returned an Activity in series [17] of 3%.

For `CC(=O)N1CCC(C(=O)N2CCC(C(=O)N(C)Cc3cc(C(F)(F)F)cc(C(F)(F)F)c3)=C(c3ccccc3)C2)CC1`, the IC50 on Substance-P receptor came out at 0.17 nM.

As for `CC(=O)N1CCC(C(=O)N2CC[C@H](C(=O)N(C)Cc3cc(C(F)(F)F)cc(C(F)(F)F)c3)[C@@H](c3ccc(F)cc3C)C2)CC1` (racemic), in the series with Cavia porcellus [1], the inhibition in vivo at 0.3 mg/kg was determined as 105%. For the same compound, the microsomal CLint at 1 µM in series [2] came to 111 µL/min/mg. In series [17], this compound yielded an Activity of 2%. This compound returned a half-maximal inhibitory concentration (IC50) at Substance-P receptor of 0.047 nM.

`Cc1cc(F)ccc1[C@H]1CN(C(=O)C(=O)NO)CC[C@@H]1C(=O)N(C)Cc1cc(C(F)(F)F)cc(C(F)(F)F)c1` (racemic): the microsomal CLint at 1 µM in series [2] was found to be 2 µL/min/mg. Further, in the series with Cavia porcellus [3], the inhibition in vivo at 0.1 mg/kg was -15.5%. In addition, the IC50 at Substance-P receptor was determined as 0.046 nM.

On to `Cc1cc(F)ccc1[C@H]1CN(C(=O)C(N)=O)CC[C@@H]1C(=O)N(C)[C@H](C)c1cc(C(F)(F)F)cc(C(F)(F)F)c1`, for which the microsomal CLint at 1 µM in [2] turned out to be 57 µL/min/mg. Besides, in the series on Cavia porcellus [3], the inhibition in vivo at 0.1 mg/kg was 43.1%. At Substance-P receptor, this compound came in with an IC50 of 0.2 nM.

In the case of `CC(=O)NCC(=O)N1CC[C@H](C(=O)N(C)Cc2cc(C(F)(F)F)cc(C(F)(F)F)c2)[C@@H](c2ccc(F)cc2C)C1` (racemic), in the series on Cavia porcellus [1], the inhibition in vivo at 0.3 mg/kg was determined as 48.9%. Besides, the microsomal CLint at 1 µM in [2] was 59 µL/min/mg. Also, the IC50 on Substance-P receptor is 0.043 nM.
